We go through 14 compounds from PubChem BioAssay.

What is called inhibition is the change of the read-out against control, counted positive when it falls.

A short description of test [1]: inhibitors of TNFa-induced NFkB p65 translocation, primary screen, imaging, HUVEC, MLSMR starter and 10KST1 sets (AID 438;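 active = inhibition above 20% together with a positive visual image hit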;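 also: compound added about 3h40 before a 20 min TNFalpha stimulation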;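 as to inhibition: signal is the nuclear over cytoplasmic p65 intensity ratio per well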). Particulars: HUVEC TNFa-induced p65 nuclear translocation; cell count: measured here: nuclei count (cytotoxicity indicator), at 2.08 µM; inhibition: at 2 µM, stronger effect = higher value, 0% TNFa-plus-vehicle, 100% no-TNFa wells.
Test [2] in a line: reduction of polyQ htt aggregates in cells – imaging, exon1htt(103Q)mCFP cells, high-content imaging, primary screen (AID 483;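 active = visual image review flags a hit and inhibition of aggregation exceeds 20%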;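 also: compound exposure lasted 3 days before fixation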;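 as to nuclei count: percent of the per-plate median nuclei count of sample wells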). Particulars: exon1htt(103Q)mCFP cell line, aggregate imaging, at 2 µM; inhibition of aggregation: stronger effect = higher value; nuclei count: measured here: cell count, toxicity.
Test [3] in a line: endothelial E-selectin expression blockers – imaging, HUVEC, immunofluorescence, MLSMR starter and 10KST1 sets, primary screen (AID 487;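 active = visually confirmed hit in the image check and inhibition above 20%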;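 as to inhibition: signal is fraction of cell area covered by stained E-selectin grains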;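 as to nuclei count: 100% = median nuclei count of all wells on the same plate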). Particulars: HUVEC TNFalpha-induced E-selectin immunofluorescence imaging, at 2 µM; inhibition: stronger effect = higher value; nuclei count: measured here: cell number, toxicity.
Test [4] concerns the target Voltage-gated potassium channel subunit beta-2 (Rattus norvegicus) (UniProt P62483). Put plainly: inhibitors of rat Kvbeta2 reductase activity – biochemical, NADPH fluorescence, primary screen (AID 622;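 active = fluorescence slope higher than the sample average by over 3 SD, cut at about -0.22 in these data, passing the limit was not always enough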;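 also: slope of raw intensity against log time taken from 70 to 1610 s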). Particulars: recombinant KvBeta, 4-cyanobenzaldehyde reduction, at 10 µM, stronger effect = higher value.
For test [5] the target is unchanged. Nature of the test: enhancers of rat Kvbeta2 NADPH turnover – biochemical, NADPH fluorescence, primary screen (AID 623;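 active = NADPH fluorescence slope more negative than the mean of all samples by about 3 SD, 99.7% confidence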;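 also: fluorescence intensity change per second fitted from 20 to 320 s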). The note with it: Recombinant KvBeta, NADPH fluorescence decrease slope, 10 min; at 10 µM; stronger effect = lower value.
Test [6] has as its target Muscarinic acetylcholine receptor M4 (Homo sapiens) (UniProt P08173). Put plainly: M4-linked GIRK flux change, two-sided – cell-based, HEK293 M4/GIRK, thallium flux, BTC-AM, M4 allosteric agonist project, primary screen (AID 625;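 active = fluorescence slope after compound addition differing from the mean of all tested samples at 99.7% confidence, mostly higher but some lower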;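 also: thallium influx through GIRK channels coupled to M4 in HEK293 cells with BTC-AM dye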). The note with it: at 10 µM, actives lie on both sides. In outline:
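assay system = HEK293 cells with M4 receptor and GIRK channels | medium = pH 7.3 thallium assay buffer | doses = 10 µM final, single point | timing = cells overnight at 37 °C, BTC-AM loading 1 h, reads 2 min total | signal = BTC-AM fluorescence, 1 Hz kinetic reads | read-out = post-addition slope, 15–24 s, of baseline-normalized fluorescence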

Test [7] can be described thus: blockers of RIG-like receptor reporter activation – cell-based, Sendai virus stimulus, luciferase, 10K MLSCN set, TLR/RLR signaling modifier project, primary screen (AID 602276).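 Also: firefly luciferase from ISG56 promoter only with Renilla not read in this screen; 0% = Sendai virus plus DMSO and 100% = medium plus DMSO without virus.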 Particulars: HEK293 RL24 IRF3 luciferase reporter, at 10 µM, stronger effect = higher value. (A reporter such as luciferase makes a cellular process visible.)
Test [8] in a line: TLR3 IRF3 reporter activation blockers – cell-based, poly I:C stimulus, luciferase, 10K MLSCN set, primary screen (AID 602277;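 active = inhibition of the reporter signal at or above 50%; inactive = inhibition below 50%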). Particulars: HEK293-TLR3 RL24 IRF3 luciferase reporter, at 10 µM, stronger effect = higher value.

Activity calls are given as the source filed them.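 The calls were made as follows, unless noted: active = inhibition at or above 50% at 10 µM; inactive = inhibition below 50%.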

Voltage-gated potassium channel subunit beta-2 (Rattus norvegicus), sequence (P62483 whole entry, looked up): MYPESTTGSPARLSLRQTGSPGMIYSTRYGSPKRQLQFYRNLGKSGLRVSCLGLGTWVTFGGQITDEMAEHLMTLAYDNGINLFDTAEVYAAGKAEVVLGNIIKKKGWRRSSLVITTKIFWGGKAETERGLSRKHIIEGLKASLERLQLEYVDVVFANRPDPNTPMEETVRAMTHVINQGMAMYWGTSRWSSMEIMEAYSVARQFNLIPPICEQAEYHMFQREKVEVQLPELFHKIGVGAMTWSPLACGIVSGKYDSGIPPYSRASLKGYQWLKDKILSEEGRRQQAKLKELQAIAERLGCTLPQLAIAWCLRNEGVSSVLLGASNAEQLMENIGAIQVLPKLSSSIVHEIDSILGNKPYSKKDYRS
Muscarinic acetylcholine receptor M4 (Homo sapiens), sequence (P08173 whole entry, looked up): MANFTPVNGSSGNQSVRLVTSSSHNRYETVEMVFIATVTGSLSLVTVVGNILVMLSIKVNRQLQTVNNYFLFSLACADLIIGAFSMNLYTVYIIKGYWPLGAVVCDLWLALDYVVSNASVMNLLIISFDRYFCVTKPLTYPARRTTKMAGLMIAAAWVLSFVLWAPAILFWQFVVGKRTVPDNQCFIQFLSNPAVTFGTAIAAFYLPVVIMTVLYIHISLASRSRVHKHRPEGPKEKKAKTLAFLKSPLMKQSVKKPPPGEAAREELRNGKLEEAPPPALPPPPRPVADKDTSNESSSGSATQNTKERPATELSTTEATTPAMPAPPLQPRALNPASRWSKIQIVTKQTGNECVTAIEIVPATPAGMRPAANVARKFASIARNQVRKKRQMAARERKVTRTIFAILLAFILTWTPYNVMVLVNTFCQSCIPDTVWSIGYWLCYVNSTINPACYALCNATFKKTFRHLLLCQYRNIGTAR

As to `Cc1cc(C)cc(NS(=O)(=O)c2ccc3[nH]cc(C(=O)NCc4ccco4)c(=O)c3c2)c1`, the cell count in test [1] was 416. Also, the inhibition in test [1] was 1.5% (inactive); in test [3], -19.7% (inactive); in test [7], 39.5% (inactive); in test [8] it was 49.1% (inactive). Besides, the inhibition of aggregation in test [2] was 3.8% (inactive). For the same compound, the nuclei count in test [2] is 99.9%; in test [3], 97.7%. The results for the fluorescence slope in test [4] and in test [6] were -0.57 (inactive) and 0.00555 (inactive), respectively. Moreover, the NADPH fluorescence slope in test [5] is -4.7e-05 (inactive).

On to `O=c1c2cn[nH]c2nc(SCc2ccc3c(c2)OCCO3)n1-c1ccccc1`, for which the cell count in test [1] came out at 488. Besides, the inhibition is 15.8% (inactive) in test [1], -27.1% (inactive) in test [3], 7.97% (inactive) in test [7] and 9.23% (inactive) in test [8]. In addition, the inhibition of aggregation in test [2] is 4.8% (inactive). In addition, the nuclei count in test [2] was found to be 112%; in test [3], 107%. Besides, the fluorescence slope is -0.508 (inactive) in test [4] and 0.0074 (inactive) in test [6]. For the same compound, the NADPH fluorescence slope in test [5] is 1.3e-05 (inactive).

As for `Cc1nc(-c2cnn(-c3ccccc3)c2)c2cc(C)oc2n1`, the cell count in test [1] stood at 312. For the same compound, the inhibition in test [1] was -2.8% (inactive); in test [3], -48.6% (inactive); in test [7], 10.4% (inactive); in test [8], -22.9% (inactive). The inhibition of aggregation in test [2] was 10.4% (inactive). Moreover, the nuclei count worked out at 85.8% in test [2] and 159% in test [3]. For the same compound, the results for the fluorescence slope in test [4] and in test [6] were -0.572 (inactive) and 0.0027 (inactive), respectively. In addition, the NADPH fluorescence slope in test [5] is 9.5e-07 (inactive).

Take `COc1cc(NC(=O)Cc2nn(C)c(=O)c3ccccc23)cc(OC)c1`: the cell count in test [1] amounted to 693. In addition, the inhibition in test [1] was -14.8% (inactive); in test [3] it was -39% (inactive); in test [7], -12.7% (inactive); in test [8] it was -56.4% (inactive). In test [2], the inhibition of aggregation was -21.4% (inactive). The values for the nuclei count in test [2] and in test [3] were 106% and 108%, respectively. Further, the fluorescence slope was -0.585 (inactive) in test [4] and 0.00514 (inactive) in test [6]. The NADPH fluorescence slope in test [5] was -4.8e-05 (inactive).

On to `COCCCn1c(SCC(=O)N2CCc3ccccc32)nnc1-c1ccoc1C`, for which the cell count in test [1] turned out to be 238. Moreover, the inhibition in test [1] was -3.2% (inactive); in test [3], 42.5% (inactive); in test [7], 20.2% (inactive); in test [8], 19.6% (inactive). The inhibition of aggregation in test [2] was 2.7% (inactive). The nuclei count in test [2] and in test [3] was 56.1% each time. Further, the figures for the fluorescence slope in test [4] and in test [6] were -0.548 (inactive) and 0.00429 (inactive), respectively. The NADPH fluorescence slope in test [5] was -5.6e-05 (inactive).

Take `O=C(CNS(=O)(=O)c1ccc(Br)s1)N1CCCC1`: the cell count in test [1] came out at 367. The inhibition was 3.7% (inactive) in test [1], -164% (inactive) in test [3], 21.1% (inactive) in test [7] and 25.7% (inactive) in test [8]. Further, the inhibition of aggregation in test [2] is -1% (inactive). Also, the nuclei count in test [2] was determined as 93.3%; in test [3], 101%. Besides, the fluorescence slope in test [4] was -0.636 (inactive); in test [6], 0.00369 (inactive). Moreover, the NADPH fluorescence slope in test [5] is -9.6e-06 (inactive).

In the case of `O=C(NCCc1ccccc1)C1CCN(S(=O)(=O)N2CCC3(CC2)OCCO3)CC1`, in test [1], the cell count came to 715. The inhibition in test [1] was 0.2% (inactive); in test [3], 16.5% (inactive); in test [7], 21.6% (inactive); in test [8], 20.5% (inactive). Further, the inhibition of aggregation in test [2] was -7.7% (inactive). In addition, the nuclei count in test [2] came out at 111%; in test [3], 104%. The fluorescence slope in test [4] is -0.544 (inactive); in test [6] it was 0.00522 (inactive). Besides, in test [5], the NADPH fluorescence slope is -4.5e-05 (inactive).

On to `COc1ccc(-c2nn3c(-c4ccncc4)nnc3s2)cc1OC`, for which, in test [1], the cell count came to 562. Also, the inhibition is 5.4% (inactive) in test [1], 24.6% (inactive) in test [3], 19.4% (inactive) in test [7] and 24.2% (inactive) in test [8]. In addition, the inhibition of aggregation in test [2] was -7.4% (inactive). For the same compound, the nuclei count in test [2] worked out at 90.8%; in test [3], 105%. The fluorescence slope was -0.42 (inactive) in test [4] and 0.00419 (inactive) in test [6]. The NADPH fluorescence slope in test [5] is -0.000356 (inactive).

On to `CCN(CCNC(=O)C1CCN(S(=O)(=O)CC)CC1)c1ccccc1`, for which, in test [1], the cell count turned out to be 446. The inhibition was -14.7% (inactive) in test [1], -93.7% (inactive) in test [3], 15.8% (inactive) in test [7] and 11.8% (inactive) in test [8]. Moreover, the inhibition of aggregation in test [2] was 5.7% (inactive). Besides, the nuclei count in test [2] was found to be 86.2%; in test [3] it was 106%. The fluorescence slope in test [4] was -0.254 (inactive); in test [6], 0.00662 (inactive). Moreover, the NADPH fluorescence slope in test [5] is -2.8e-05 (inactive).

Take `Cc1ccc(NC(=O)C2CCCNC2=O)nc1` (centres undefined): the cell count in test [1] amounted to 265. For the same compound, the inhibition in test [1] was -2.2% (inactive); in test [3] it was -48.5% (inactive); in test [7], 2.07% (inactive); in test [8], -1.11% (inactive). Moreover, the inhibition of aggregation in test [2] was 5.8% (inactive). Further, the nuclei count is 86.6% in test [2] and 82.2% in test [3]. Moreover, the figures for the fluorescence slope in test [4] and in test [6] were -0.448 (inactive) and 0.00534 (inactive), respectively. Also, the NADPH fluorescence slope in test [5] was -4.9e-05 (inactive).

Take `CC(c1nnc(SCC(=O)Nc2sccc2C#N)n1-c1ccc(Cl)cc1)N(C)C` (centres undefined): in test [1], the cell count worked out at 539. Also, the inhibition in test [1] is -20.1% (inactive); in test [3], -28.9% (inactive); in test [7], 17.6% (inactive); in test [8], 25.1% (inactive). For the same compound, in test [2], the inhibition of aggregation is 2% (inactive). Also, the nuclei count in test [2] worked out at 101%; in test [3] it was 143%. For the same compound, the results for the fluorescence slope in test [4] and in test [6] were -0.463 (inactive) and 0.00514 (inactive), respectively. For the same compound, the NADPH fluorescence slope in test [5] is -2.7e-05 (inactive).

Regarding `CCN1CCN(C(=O)c2ccc3c(=O)n(CCC4=CCCCC4)c(=O)[nH]c3c2)CC1`, in test [1], the cell count came out at 465. Moreover, the inhibition in test [1] is 3.4% (inactive); in test [3], -29.3% (inactive); in test [7], -36.8% (inactive); in test [8], -73.5% (inactive). In test [2], the inhibition of aggregation was -14% (inactive). The nuclei count came to 95.8% in test [2] and 114% in test [3]. Moreover, the fluorescence slope was -0.576 (inactive) in test [4] and 0.00535 (inactive) in test [6]. In test [5], the NADPH fluorescence slope was -7.8e-05 (inactive).

For `O=C(CSc1nc2ccccc2o1)N1CCN(c2ccc(Cl)cc2)CC1`, the cell count in test [1] was 301. The inhibition in test [1] was -0.5% (inactive); in test [3] it was -47% (inactive); in test [7] it was 16.8% (inactive); in test [8] it was 7.29% (inactive). The inhibition of aggregation in test [2] was -13.9% (inactive). The nuclei count in test [2] amounted to 117%; in test [3], 124%. The fluorescence slope in test [4] was -0.576 (inactive); in test [6] it was 0.00749 (inactive). Also, the NADPH fluorescence slope in test [5] was -3.9e-05 (inactive).

With `COc1ccccc1C(=O)Nc1c2c(nn1-c1cccc(C)c1C)CS(=O)(=O)C2`, the cell count in test [1] came out at 335. The inhibition is -6.6% (inactive) in test [1], -51.3% (inactive) in test [3], 14.2% (inactive) in test [7] and 19.1% (inactive) in test [8]. Also, the inhibition of aggregation in test [2] was -7% (inactive). The nuclei count in test [2] was determined as 79.5%; in test [3], 106%. The fluorescence slope is -0.492 (inactive) in test [4] and 0.00519 (inactive) in test [6]. The NADPH fluorescence slope in test [5] is -4.5e-06 (inactive).
